rRNA inh HTS – inhibitors of bacterial rRNA selective over humanized ribosomes; E. coli WT GFP vs humanized-ribosome RFP mutants, fluorescence, 24 h; stronger effect = lower value; DMSO median 0, no signal -100; GFP signal change (wild-type ribosome), % (concentration not given with the values); actives 1.6% (n = 350,000); AID 720706;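 active means significant combined selectivity score with lowered wild-type GFP, culture density cut under 30%, mutant RFP and density less affected; inactive means any of these conditions unmet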
Cneo AK release – Cryptococcus neoformans lysis via adenylate kinase release | C. neoformans lysis, adenylate kinase release luminescence, 4 h; normalised: neutral wells 0, clomiphene wells 100 | lysis activity, % at 15 µM | actives 0.2% (n = 360,000) | AID 651654;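 active means mean lysis activity across replicates of at least 80%, whatever share of replicates individually reach that level; inactive means mean lysis activity below 80%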
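Material: C. neoformans cells | Amount: Yeast cell density of 5 × 10^6 cells/mL | Medium: Fresh YPD growth medium | Dosing: Single dose | Times: Static 4 h at 37 °C with compound, 1 h detection | Detection: AK luminescence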
miR122 inh – blocks miR-122 activity in Huh7 sensor cells. activation (reporter increase), % at 12.5 µM. actives 0.3% (n = 340,000). Huh7 miR-122 Renilla luciferase sensor, 48 h; neutral wells = 0, positive control = 100;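 active means mean replicate activation score at least 90 and every replicate individually at or above 90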;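 further: higher luciferase means less miR-122 activity so hits act as miR-122 inhibitors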
GSIS activator – GLuc luminescence reporter in INS-1E cells, primary screen for activators of glucose-dependent secretion of insulin | INS-1E GLuc reporter insulin secretion, 2-3 h | activation, % at 16.6 µM | actives 0.61% (n = 370,000) | AID 743287;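 active means lowest replicate activation of at least 40%, so every replicate reaches that level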;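 further: 0% = median of neutral control wells and 100% = median of IBMX positive control wells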
CFTR F508del cor – CFTR F508del correction in bronchial cells. CFBE cells, YFP halide quenching; stimulated with forskolin plus potentiator P3; % fluorescence drop versus neutral controls. activity (quench increase), % at 7.58 µM. actives 0.36% (n = 350,000);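 active means mean added fluorescence quench of at least 8% versus neutral control, with both replicates also reaching 8%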;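 further: cells transiently co-express mutant CFTR-F508del with the halide-sensitive YFP; corrector assay measuring rescue of mutant channel to the surface after 24 h compound exposure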
Env fusion inh – blocks HIV Env-driven cell-cell fusion; HeLa-JRFL Env/CEM21 cell fusion, luciferase; inhibition, % at 12.3 µM; actives 1.1% (n = 360,000); AID 651610;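 active means mean replicate inhibition score of at least 50 and every replicate individually at or above 50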;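 further: 0% = plate neutral controls and 100% = maraviroc near 300 nM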
Numbers without * were called inactive; · = no result shown; ! = a repeat was not active; [ ] = remark or other dose. Only some compounds are listed: those with a hit (about 3.1% of all), similar ones and a draw of the others.

SMILES | rRNA inh HTS | Cneo AK release | miR122 inh | GSIS activator | CFTR F508del cor | Env fusion inh
O=C(CC1CC1)N1CC2(C1)[C@H](c1ccccc1)[C@@H](CO)N2C(=O)C1CCOCC1 | 3.5 | · | · | 2.7 | -3.0 | ·
CC(C)n1cc(/C(N)=N/O)c(=O)n(Cc2ccccc2)c1=O | 6.0 | 0.7 | 7.5 | 60.9* | 2.1 | -3.5
CCSc1cc(C)nc2c(-c3ccccc3)c(C)nn12 | · | -1.2 | · | -10.1 | · | -32.7
O=C(Nc1cc(Cl)cc(Cl)c1)C1CCC(=O)N1Cc1ccccc1Cl (stereo not given) | · | 2.2 | 9.1 | · | · | 53.4*
Cc1cc(NC(=O)CS(=O)(=O)c2cn(Cc3cccc(F)c3)c3ccccc23)no1 | · | -1.2 | 6.9 | -11.9 | · | 73.2*
CC(C)C(=O)Nc1cc(S(=O)(=O)Nc2ccc(Cl)cc2)ccc1Cl | 0.5 | · | · | -4.5 | · | -29.3
O=C(C1CC1)N1CC(=O)N2[C@H](C1)[C@@H](c1ccc(C#CCc3ccccc3)cc1)[C@@H]2CO | 0.6 | · | · | -1.7 | -2.7 | ·
CCOC(=O)[C@]12Cc3c(cc(OC)c(OC)c3OC)[C@H]1N(CCC(=O)OC)C(=O)c1cc(OC)ccc12 | -24.2* | · | · | -21.3 | 2.6 | -3.0
C[C@@H]1CN([C@H](C)CO)C(=O)c2cc(NC(=O)Cc3cn(C)c4ccccc34)ccc2O[C@@H]1CN(C)Cc1ccncc1 | 5.5 | -0.7 | 13.1[16.7 µM] | -6.7 | -3.3 | 10.0[16.7 µM]
C[C@H](CO)N1C[C@H](C)[C@@H](CN(C)S(=O)(=O)c2cn(C)cn2)Oc2c(NC(=O)Nc3ccccc3)cccc2C1=O | -1.2 | 96.7* | 34.4[16.7 µM] | 6.0 | -0.7 | 19.7[16.7 µM]
c1ccc(Cc2cnc(N3CCN(Cc4csc5ccccc45)CC3)nc2)cc1 | 4.7 | · | · | -2.7 | -0.5 | 77.0*
C[C@H]1CN([C@@H](C)CO)S(=O)(=O)c2ccc(C#Cc3ccccn3)cc2O[C@@H]1CN(C)Cc1ccccc1 | -9.2 | 107.0* | 8.0[16.7 µM] | -4.5 | 1.4 | 8.0[16.7 µM]
COc1ccc2c3c(n(C)c2c1)[C@H](CO)N(C(=O)Cc1ccccn1)CC31CCN(C)CC1 | 4.6 | · | · | 8.1 | -1.3 | ·
COC(=O)CC1C(=O)NCCN1C(=S)NC(=O)C(c1ccccc1)c1ccccc1 (stereo not given) | -25.9* | · | · | -3.8 | · | 45.3
O=C(COC(=O)c1cccc(F)c1)NC(=O)NC1CCCC1 | -4.7 | 2.8 | -2.9 | 0.9 | 2.7 | 0.7
O=C(C1CCCO1)N1CCN(C(=S)Nc2ccc(F)cc2)CC1 (stereo not given) | 9.6 | · | · | 19.7 | · | -5.7
C[C@H](CO)N1C[C@H](C)[C@@H](CN(C)C(=O)NC2CCCCC2)OCCCC[C@H](C)Oc2ccc(NC(=O)c3ccccc3)cc2C1=O | -4.5 | -12.0 | -5.1[16.7 µM] | -21.9 | -1.7 | -4.2[16.7 µM]
Cc1[nH]nc(SCC(=O)NCCc2ccccc2)c1[N+](=O)[O-] | -12.7 | · | 3.7 | -3.7 | 1.7 | -1.2
C[C@@H]1CN([C@@H](C)CO)C(=O)c2cccc(NC(=O)NC3CCCCC3)c2O[C@@H]1CN(C)Cc1ccc(Cl)c(Cl)c1 | -6.1 | 9.9 | -3.0[16.7 µM] | -19.7 | 9.3* | -18.1[16.7 µM]
Cc1noc(C)c1NC(=O)N(C)C[C@@H]1OCCCC[C@@H](C)Oc2ccc(NS(=O)(=O)c3ccc(F)cc3)cc2C(=O)N([C@H](C)CO)C[C@H]1C | -0.8 | -2.5 | 1.4[16.7 µM] | 0.8 | -0.3 | 17.1[16.7 µM]
Cc1cc(C)c2cccc(N)c2n1 | -22.8* | 0.2 | 10.8 | 1.8 | 0.7 | 18.1
C[C@H](CO)N1C[C@H](C)[C@@H](CN(C)CC2CCCCC2)Oc2c(NC(=O)C3CC3)cccc2C1=O | -0.7 | 0.0 | 113.7*![16.7 µM] | 0.7 | -1.2 | 36.1[16.7 µM]
CC1CN(C(=O)c2cc(S(=O)(=O)N(C)c3ccc(F)cc3)ccc2Cl)CC(C)O1 (stereo not given) | 7.3 | -1.7 | -7.3 | 0.2 | 4.3 | 61.3*
O=S(=O)(c1ccccc1)[C@@]1(c2ccccc2)C[C@@H]2ON=C(c3cccc(Br)c3)[C@@H]2C1 | -8.0 | -2.4 | -8.5 | -9.7 | 4.8 | 79.1*
COc1ccc(OC)c(-c2cc(-c3cccnc3)nc(N)c2C#N)c1 | 3.9 | 1.8 | 17.0 | · | 9.0* | -64.6
SMILES | rRNA inh HTS | Cneo AK release | miR122 inh | GSIS activator | CFTR F508del cor | Env fusion inh
C[C@H](CO)N1C[C@H](C)[C@@H](CN(C)C(=O)C2CC2)Oc2cc(-c3cccnc3)ccc2S1(=O)=O | 2.7 | · | 3.2[16.7 µM] | -3.8 | 1.8 | 23.2[16.7 µM]
O=C(Cc1ccccn1)N1CC(=O)N2[C@H](C1)[C@H](c1ccc(C#CCC3CCCC3)cc1)[C@@H]2CO | -18.9 | · | · | -17.4 | 0.7 | ·
Cc1ccc(CONS(=O)(=O)c2cc(C)ccc2C)cc1 | -60.0 | -0.6 | · | -32.2 | -2.2 | ·
Cc1cc(Cl)c(S(=O)(=O)Nc2ccon2)cc1OCC(=O)NC1CCCCC1 | · | -0.9 | -11.1 | · | · | -82.2
Cc1ccc(S(=O)(=O)NCC[C@@H]2CC[C@@H](NC(=O)c3cnccn3)[C@H](CO)O2)cc1 | 4.3 | -4.4 | 101.4*[16.7 µM] | 0.9 | 1.9 | 3.7[16.7 µM]
Cc1ccc(C(=O)c2coc3ccc(O)c(Cl)c23)cc1 | · | 0.7 | 6.2 | · | · | -21.4
O=C(CCCc1nc2ccccc2s1)N1CCN(c2ccccc2F)CC1 | -24.2 | · | -1.0 | -7.0 | 2.4 | 12.2
O=C(CNC(=O)C1COc2ccccc2O1)N/N=C\c1ccccc1Cl (stereo not given) | 16.4 | 2.7 | -2.6 | 3.2 | -2.6 | -1.6
COc1ccc(-c2cn3c(C)c(C(=O)Nc4cccc(C)n4)sc3n2)cc1 | -29.5* | 0.0 | -0.4 | 9.4 | 2.3 | ·
Cc1nc(N2CCOCC2)nc(N2CCCC2)c1[N+](=O)[O-] | · | 0.7 | -10.2 | 53.1* | · | ·
CC(c1ccon1)N(C)C(=O)c1ccc2nc(Cc3cccc(Cl)c3)oc2c1 (stereo not given) | -28.2* | -1.9 | 3.3 | -23.4 | -2.4 | -6.4
Cc1ccc(NC(=S)NCc2ccc(Cl)cc2)c(OC(F)F)c1 | -66.8 | 344.1* | · | -27.0 | -1.1 | -8.6
O=S(=O)(Nc1ccc(Cl)cc1)c1cccc2nsnc12 | -13.7 | -6.3 | 120.5* | -25.7 | 1.0 | -3.6
COc1cccc(S(=O)(=O)Nc2ccc3c(c2)[C@H]2C[C@@H](CC(=O)NC4CCCCC4)O[C@@H](CO)[C@H]2O3)c1 | -6.8 | 101.3* | 15.3[16.7 µM] | -7.6 | 0.1 | -42.5[16.7 µM]
COc1ccc(C)cc1NS(=O)(=O)c1ccc(Cl)nc1 | 15.9 | 0.3 | 3.8 | 15.0 | -1.7 | 13.2
Cc1ccc(N2C(=O)N3[C@H](c4ccc(F)cc4)[C@@H]4C(=O)N(C5CCCCC5)C(=O)[C@@H]4[C@]3(Cc3ccccc3)C2=O)cc1 | 14.6 | 0.6 | · | 19.1 | -1.3 | 55.8*
CC(=O)Nc1ccc2c(c1)CC(=O)N(C)C[C@@H](C)[C@H](CN(C)S(C)(=O)=O)O2 | -0.9 | · | · | 24.0 | · | ·
